T cruzi growth-1: blocks T. cruzi growth in NIH3T3 culture; T. cruzi beta-gal in NIH3T3, GalScreen luminescence, 90 h; inhibition, % at 8.34 µM; 5.9% of 77,000 active; AID 624255;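 active = mean inhibition above about 93%, with at least 55% of replicates each passing it, limit read from the data, passing the limit was not always enough; inconclusive = only one of those two conditions holds; inactive = neither condition holds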
GASC1 inh: KDM4C (human) demethylase inhibition. GST-KDM4C 2-372, H3K9me3 peptide, LANCE TR-FRET. inhibition, % at 12.5 µM. 0.15% of 96,000 active;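 active = mean replicate inhibition above about 25%, with at least 55% of replicates also reaching it, limit read from the data, passing the limit was not always enough; inconclusive = only one of those two conditions met; inactive = neither condition met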
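System: N-terminal GST-fused human GASC-1 (KDM4C) fragment, residues 2-372; amount: enzyme final amount 10 nM; incubation: reaction 30 min RT, detection step 1 h RT; medium: HEPES buffer, pH 7.5, plus ascorbate; technique: LANCE TR-FRET, Eu antibody, ULight-streptavidin, EDTA, ex 340 nm, em 618/671 nm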
IDH1 R132H inh: blocks human IDH1 R132H reductase activity | diaphorase/resazurin fluorescence, 60 min | inhibition, % at 10 µM | 0.18% of 70,000 active; in the data active = inhibition above about 34%; inconclusive = no clear call, values can overlap the other calls; inactive = below about 11%;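 also: 0% = DMSO and 100% = no enzyme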
Target sequence (O75874 whole entry R132H): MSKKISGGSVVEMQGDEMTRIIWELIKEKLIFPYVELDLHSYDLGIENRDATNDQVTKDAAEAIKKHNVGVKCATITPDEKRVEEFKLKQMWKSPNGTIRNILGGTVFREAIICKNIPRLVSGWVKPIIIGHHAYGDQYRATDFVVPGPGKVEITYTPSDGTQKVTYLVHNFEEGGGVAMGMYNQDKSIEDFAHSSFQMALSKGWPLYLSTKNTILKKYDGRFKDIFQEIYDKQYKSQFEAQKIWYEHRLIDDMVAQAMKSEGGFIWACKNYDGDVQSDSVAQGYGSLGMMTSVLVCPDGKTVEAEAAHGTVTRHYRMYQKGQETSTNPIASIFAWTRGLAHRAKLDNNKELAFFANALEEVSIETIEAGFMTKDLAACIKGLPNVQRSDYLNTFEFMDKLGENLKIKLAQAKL
T cruzi growth-2: Trypanosoma cruzi proliferation inhibition | shares compounds with T cruzi growth-1 | 72% of 5,600 active | inhibition, % at 8.35 µM | T. cruzi beta-gal in NIH3T3, GalScreen luminescence, 90 h | AID 651739;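 active = mean replicate inhibition above about 95% and at least 55% of replicates individually reaching it, limit read from the data; inconclusive = only one of the two criteria is met; inactive = neither criterion is met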
T cruzi growth-3: blocks T. cruzi growth in NIH3T3 host cells | shares compounds with T cruzi growth-1 | T. cruzi beta-gal in NIH3T3, GalScreen luminescence, 90 h | inhibition, % at 2.09 µM | 21% of 5,600 active | AID 651740;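 active = mean inhibition above about 95%, with at least 55% of replicates also reaching it, limit read from the data; inconclusive = meets just one of the two conditions; inactive = meets neither condition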;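 also: plate controls were neutral control median for no effect and positive control median for full effect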
NIH3T3 tox: cytotoxicity in mouse NIH/3T3 fibroblasts | AID 651742 | NIH/3T3 viability, CellTiter-Glo ATP luminescence, 90 h | 14% of 5,600 active | shares compounds with T cruzi growth-1 | cytotoxicity (signal decrease), % at 8.35 µM;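 active = mean signal decrease across replicates above about 35% based on untreated-well scatter, with enough replicates individually passing, limit read from the data; inconclusive = no rule stated though some were filed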;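 also: 0% = median of neutral control wells and 100% = median of positive control wells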
3T3 cytotox 2: cytotoxicity in mouse NIH/3T3 fibroblasts. shares compounds with T cruzi growth-1. NIH/3T3 viability, CellTiter-Glo ATP luminescence, 90 h. 56% of 5,600 active. inhibition, % at 24.9 µM;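 active = mean loss of cell viability signal at or above a set limit, and enough replicates individually reaching it; inconclusive = meets only the mean limit or only the replicate share; inactive = meets neither condition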;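 also: 0% = median of neutral control wells and 100% = median of positive control wells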
Active calls of the source: *; ? = inconclusive; / = no result given. This is one part of a sample in which hits are shown more often than they occur.

SMILES	T cruzi growth-1	GASC1 inh	IDH1 R132H inh	T cruzi growth-2	T cruzi growth-3	NIH3T3 tox	3T3 cytotox 2
CCC(=O)Nc1ccc2c(c1)OC[C@@H](C)N(CCc1ccccc1)C[C@H](C)[C@@H](OC)CN(C)C2=O	58.0	0.9	-0.5	/	/	/	/
C[C@@H]1CCCCO[C@H](CN(C)C(=O)Nc2ccc(C(F)(F)F)cc2)[C@@H](C)CN([C@H](C)CO)C(=O)c2cc(NC(=O)Nc3ccc(C(F)(F)F)cc3)ccc2O1	102.6*	0.1	-2.2	101.4*	?	0.9	15.7
Cc1c(Cl)cccc1N(CC(=O)Nc1cc(Cl)cc(Cl)c1)S(C)(=O)=O	/	/	0.0	/	/	/	/
COc1ccc(S(=O)(=O)N(C)C[C@H]2OCCCC[C@@H](C)Oc3ccc(N(C)C)cc3C(=O)N([C@H](C)CO)C[C@H]2C)cc1	116.7*	-2.0	0.4	57.0	-10.0	25.3	21.5
C[C@H]1CCCCO[C@@H](CN(C)CC2CCCCC2)[C@@H](C)CN([C@@H](C)CO)C(=O)c2cc(NC(=O)Nc3ccccc3)ccc2O1	89.9	-0.6	-1.0	/	/	/	/
C[C@H](CO)N1C[C@H](C)[C@@H](CN(C)Cc2ccc(Oc3ccccc3)cc2)Oc2ccc(NC(=O)Nc3cccc4ccccc34)cc2C1=O	117.1*	-0.6	/	99.0*	77.6	?	23.8
O=C(Cc1ccccc1)N1CC[C@H]2[C@H](CO)Nc3ccc(C#Cc4ccccc4)cc3[C@H]21	119.4*	-2.6	/	104.6*	57.4	13.8	74.7*
OC[C@H]1[C@@H](c2ccc(/C=C/c3ccccc3)cc2)[C@@H]2CN(Cc3ccncc3)CCCCN12	95.1	1.4	/	/	/	/	/
O=C(NCc1ccc(F)cc1)[C@@H]1[C@@H](CO)[C@@H]2Cn3c(cccc3=O)[C@@H]2N1CCC(F)(F)F	143.5*	1.4	/	-1.5	-4.7	0.0	0.8
O=C(c1ccc(F)cc1)N1CCCCN2[C@H](CO)[C@@H](c3ccc(/C=C/c4ccccc4)cc3)[C@@H]2C1	71.8	-1.2	/	/	/	/	/
COC(=O)c1cc(OC)c(OC)cc1NC(=O)COc1ccccc1F	/	/	0.5	/	/	/	/
C[C@H]1CN([C@@H](C)CO)S(=O)(=O)c2ccc(C#CCC3CCCC3)cc2O[C@H]1CN(C)C	-19.8	/	-0.4	/	/	/	/
C[C@@H]1CCCCO[C@H](CN(C)S(=O)(=O)c2cccs2)[C@H](C)CN([C@H](C)CO)C(=O)c2cc(NC(=O)Nc3ccccc3)ccc2O1	108.1*	0.7	1.3	107.0*	26.3	12.0	4.9
CCOc1ccc(-n2c(C)nnc2SCC(=O)Nc2ccc(Br)cc2F)cc1	/	/	11.7	/	/	/	/
C[C@@H]1CN([C@@H](C)CO)C(=O)Cc2cc(NS(=O)(=O)c3ccc(Cl)cc3)ccc2O[C@H]1CN(C)Cc1ccc(Cl)c(Cl)c1	?	-1.8	0.2	81.8	86.6	41.5*	104.3*
CN(C)c1ccc2c(c1)[C@@H]1C[C@@H](CC(=O)NCc3cc(F)ccc3F)O[C@H](CO)[C@@H]1O2	36.3	5.0	-2.9	/	/	/	/
O=C(COc1ccccc1[N+](=O)[O-])Nc1cccc(-c2nc3cc(Cl)cc(Cl)c3o2)c1	/	/	-0.2	/	/	/	/
O=S(=O)(c1ccccc1F)N1CCCCN2[C@H](C1)[C@@H](c1ccc(-c3cccnc3)cc1)[C@@H]2CO	75.7	3.7	/	/	/	/	/
COCC#Cc1ccc2c(c1)O[C@@H](CN(C)Cc1ccc3c(c1)OCO3)[C@@H](C)CN([C@@H](C)CO)S2(=O)=O	/	1.6	0.0	/	/	/	/
C[C@@H]1CN([C@@H](C)CO)C(=O)c2cc(N(C)C)ccc2O[C@@H](C)CCCCO[C@@H]1CN(C)S(C)(=O)=O	42.3	11.6	/	/	/	/	/
C[C@H](CO)N1C[C@H](C)[C@@H](CN(C)Cc2ccc(C(F)(F)F)cc2)Oc2ccc(NC(=O)Nc3ccccc3)cc2C1=O	51.5	0.8	/	/	/	/	/
C[C@@H]1CCCCO[C@@H](CN(C)C(=O)Nc2ccc3c(c2)OCO3)[C@@H](C)CN([C@H](C)CO)C(=O)c2cc(NC(=O)CCCN(C)C)ccc2O1	110.7*	0.3	/	?	11.8	4.8	7.2
O=C(Nc1ccc(I)cc1C(=O)NCc1ccco1)c1cccnc1	/	/	1.4	/	/	/	/
COc1ccc(C#Cc2ccc3c(c2)[C@@H]2[C@@H](CCN2C(=O)C2CC2)[C@@H](CO)N3)cc1	108.7*	-1.7	/	110.2*	34.4	20.0	45.5*
C[C@@H]1CN([C@H](C)CO)S(=O)(=O)c2ccc(C#CCN(C)C)cc2O[C@H]1CN(C)CC1CCCC1	103.8*	1.7	-0.4	106.8*	69.3	10.5	104.4*
SMILES	T cruzi growth-1	GASC1 inh	IDH1 R132H inh	T cruzi growth-2	T cruzi growth-3	NIH3T3 tox	3T3 cytotox 2
C[C@@H]1CCCCO[C@H](CN(C)CC2CCCCC2)[C@H](C)CN([C@H](C)CO)C(=O)c2cc(NC(=O)Nc3ccccc3)ccc2O1	?	-1.8	/	101.5*	89.8	28.5	104.6*
C#CCN1C(=O)C(O)(CC(=O)c2ccc(C)o2)c2ccccc21 (stereo not given)	/	/	0.2	/	/	/	/
C[C@@H]1CN([C@H](C)CO)C(=O)c2cccc(NC(=O)c3ccc(-c4nccs4)cc3)c2O[C@@H]1CN(C)Cc1ccc(C(F)(F)F)cc1	106.1	-1.0	-12.0	/	/	/	/
O=C(Nc1ccc(I)cc1C(=O)NCCN1CCOCC1)c1ccco1	/	/	0.1	/	/	/	/
Nc1cccc(S(=O)(=O)NCc2ccco2)c1	/	/	0.0	/	/	/	/
COc1ccccc1-n1nnnc1SCC(=O)Nc1ccccc1F	/	/	-0.1	/	/	/	/
C[C@@H]1CN([C@@H](C)CO)C(=O)c2cccc(NC(=O)Nc3ccc(C(F)(F)F)cc3)c2O[C@@H]1CN(C)C(=O)Nc1ccc(F)cc1	74.4	/	-0.4	/	/	/	/
CN1Cc2cc3c(cc2CCC(=O)c2cc4c(cc2C1)OCO4)OCO3	/	/	0.4	/	/	/	/
CN(CCO)c1ccc(/C=N/NC(=O)CCCCCC(=O)NO)cc1	/	/	-0.1	/	/	/	/
C=C1[C@H](O)C[C@H]2[C@@H](/C=C(\C)C(=O)[C@@]3(O)C[C@H](C)[C@H](O)[C@@H]3[C@H]1O)C2(C)C	/	/	0.0	/	/	/	/
CC(C)C#Cc1ccc2c(c1)O[C@@H](CN(C)C(=O)c1cccnc1)[C@H](C)CN([C@@H](C)CO)S2(=O)=O	103.2*	52.3*	80.6*	76.4	63.5	22.1	38.9*
O=C(C[C@@H]1CC[C@@H]2[C@H](COC[C@H](O)CN2Cc2ccccc2)O1)N[C@@H]1CCN(Cc2ccccc2)C1	76.8	2.3	/	/	/	/	/
CN(C)CC(=O)Nc1ccc2c(c1)[C@H]1C[C@@H](CC(=O)N3CCc4ccccc4C3)O[C@H](CO)[C@H]1O2	105.1*	-1.8	-0.1	64.6	9.2	-8.8	-3.8
